From ChEMBL document CHEMBL3751758, “Cysteine-Rich Peptide Family with Unusual Disulfide Connectivity from Jasminum sambac” (J Nat Prod, 2015) come the findings set out here.

Data set [1] can be described thus: (§1) Stability of the compound in 100 mM sodium citrate buffer assessed as pepsin (unknown origin)-mediated compound degradation by measuring intact compound level at pH 2.5 at 37 degC after 4 hrs by UPLC analysis. The format is ADME. The conditions noted are these: human, buffer, pH 2.5, 4 h.
The nature of data set [2]: Stability of the compound in NH4HCO3 buffer assessed as trypsin (unknown origin)-mediated degradation at pH 7.8 at 37 degC after 1 hr by UPLC analysis. The format is ADME. The conditions noted are these: human, pH 7.8, 1 h.
In a further data set the target is T1, Carboxypeptidase A1 (Homo sapiens, UniProt P15085).
T1 sequence (P15085 whole entry): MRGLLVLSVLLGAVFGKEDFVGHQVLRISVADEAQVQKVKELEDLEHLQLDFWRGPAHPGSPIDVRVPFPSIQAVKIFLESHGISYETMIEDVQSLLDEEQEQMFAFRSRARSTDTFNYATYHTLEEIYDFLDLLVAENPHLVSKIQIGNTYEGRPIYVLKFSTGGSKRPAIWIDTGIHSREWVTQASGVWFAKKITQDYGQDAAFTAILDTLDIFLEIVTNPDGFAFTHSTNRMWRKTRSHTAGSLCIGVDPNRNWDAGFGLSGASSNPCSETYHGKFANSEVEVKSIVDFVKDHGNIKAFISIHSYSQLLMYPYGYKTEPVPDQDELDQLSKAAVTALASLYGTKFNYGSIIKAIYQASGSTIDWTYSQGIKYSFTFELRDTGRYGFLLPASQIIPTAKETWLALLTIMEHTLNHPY
Kind of data set: Stability of the compound in Tris buffer assessed as carboxypeptidase A (unknown origin)-mediated compound degradation at pH 7.5 at 37 degC after 4 hrs by UPLC analysis. The format is ADME. The conditions noted are these: pH 7.5, 4 h. Put shortly:
(§2)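 Peptide was incubated with or without carboxypeptidase A at 50:1 (w/w) in 50 mM Tris/100 mM NaCl pH 7.5 at 37 °C for up to 6 h. Collected peaks were checked by MALDI-TOF, and stability was judged from UPLC peak areas.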

The next data set deals with Staphylococcus aureus. Kind of data set: Antibacterial activity against Staphylococcus aureus ATCC 12600 up to 100 uM by radial diffusion assay. The format is functional, organism-based. Put shortly:
(§3)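 Radial diffusion assay under low-salt conditions (10 mM Na3PO4). Strains were grown in trypticase soy broth. D4R peptide dendrimer was the positive control.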

The next data set has as its system pepsin. The data set is described as §1. The format is ADME. The conditions noted are these: human, pepsin in 100 mM sodium citrate buffer, pH 2.5; read-out: Stability.
A further data set relates to HUVEC. Kind of data set: Cytotoxicity against HUVEC at 10 uM after 24 hrs by Presto Blue-based cell viability assay. The conditions noted are these: human. Put shortly:
(§4)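 Cells were seeded at 8 x 10^3 per well in DMEM with 10% FBS and 1% penicillin/streptomycin, at 37 °C under 5% CO2. After 24 h, peptide was added at 0.01–10 µM in triplicate for 24 h. PrestoBlue was then added for 1 h at 37 °C and absorbance read at 570 nm. Controls were 1% Triton X-100 and PBS.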

In the next data set the target is T2, carboxypeptidase A (Homo sapiens, UniProt P15085).
T2 sequence (P15085 whole entry): T1 sequence (P15085 whole entry)
Kind of data set: Stability of the compound in Tris buffer assessed as carboxypeptidase A (unknown origin)-mediated compound degradation by measuring intact compound level at pH 7.5 at 37 degC after 6 hrs by UPLC analysis. The conditions noted are these: read-out: Stability. The format is ADME. The essentials: as §2

The subject of another data set is Escherichia coli. As to the kind of experiment: Antibacterial activity against Escherichia coli ATCC 25922 up to 100 uM by radial diffusion assay. The format is functional, organism-based. The essentials: as §3
Data set [3] in a line: Hemolytic activity in human type O+ erythrocytes up to 10 uM after 4 hrs by spectrophotometric analysis. The conditions noted are these: erythrocyte. The format is ADME, cell-based. The essentials: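 Erythrocytes came from fresh type O+ blood of a healthy volunteer. Cells were pelleted at 1000 rpm for 15 min, washed three times in PBS and diluted 100X in PBS. Peptide at various concentrations was mixed with an equal volume of cells for 4 h at 37 °C. Plates were spun at 1000 rpm for 5 min and supernatant absorbance read at 415 nm. Controls were 0.1% Triton X-100 and PBS.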

The subject of the next data set is Candida albicans. As to the kind of experiment: Antifungal activity against Candida albicans 11006 up to 100 uM by radial diffusion assay. The format is functional, organism-based. Put shortly: as §3
Data set [4] can be described thus: Stability of the compound in boiling water assessed as compound remaining after 1 hr by UPLC analysis. The format is physicochemical. The conditions noted are these: read-out: Stability.
In data set [5] the target is T3, Carboxypeptidase A1 (Bos taurus) (UniProt P00730).
T3 sequence (whole entry): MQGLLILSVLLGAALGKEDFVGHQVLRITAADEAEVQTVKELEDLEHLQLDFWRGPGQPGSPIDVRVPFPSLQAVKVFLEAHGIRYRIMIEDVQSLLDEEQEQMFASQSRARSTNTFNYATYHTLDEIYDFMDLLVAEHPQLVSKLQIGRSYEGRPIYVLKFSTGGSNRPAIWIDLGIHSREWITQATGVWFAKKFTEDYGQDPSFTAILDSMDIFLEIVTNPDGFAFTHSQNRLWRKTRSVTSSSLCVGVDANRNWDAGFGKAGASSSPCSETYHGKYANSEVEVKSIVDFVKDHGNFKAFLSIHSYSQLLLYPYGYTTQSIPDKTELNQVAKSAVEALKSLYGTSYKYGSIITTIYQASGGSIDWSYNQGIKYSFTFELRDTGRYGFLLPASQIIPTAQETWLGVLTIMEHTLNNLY
Kind of data set: Inhibition of bovine carboxypeptidase A using N-(4-methoxyphenylazoformyl)phenylalanine as substrate at 0.1 to 100 uM. The essentials: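 Peptide at 0.1–100 µM was combined with 0.1 mM N-(4-methoxyphenylazoformyl)phenylalanine substrate. The reaction was started with 25 nM bovine carboxypeptidase A, and substrate hydrolysis was followed at 350 nm.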

The next data set deals with trypsin. Kind of data set: Stability of the compound in NH4HCO3 buffer assessed as trypsin (unknown origin)-mediated degradation by measuring intact compound level at pH 7.8 at 37 degC after 8 hrs by UPLC analysis. The format is ADME. The conditions noted are these: human, read-out: Stability.
For a further data set, the system named is Vero. Kind of data set: Cytotoxicity against African green monkey Vero cells at 10 uM after 24 hrs by Presto Blue-based cell viability assay. The conditions noted are these: chlorocebus sabaeus. Put shortly: as §4

Active and inactive are the calls of the source. The rule behind the calls is not given here. Bridge positions count the residues as written; N and C are the ends. Peptide text beside a SMILES is read from it.

On to `CC(C)C[C@H](NC(=O)[C@@H]1CCCN1C(=O)[C@H](CO)NC(=O)[C@H](Cc1ccccc1)NC(=O)CNC(=O)[C@@H]1CCCN1C(=O)[C@@H]1CCCN1C(=O)[C@H](CCCN=C(N)N)NC(=O)[C@@H](N)CCCCN)C(=O)O`, for which the Stability result (in data set [1]; in data set [2]; on Carboxypeptidase A1) was “Unstable” each time.
`CC(C)C[C@H](NC(=O)[C@H](CCCNC(=N)N)NC(=O)CNC(=O)[C@H](CCCNC(=N)N)NC(=O)[C@H](CCCNC(=N)N)NC(=O)[C@H](Cc1ccc(O)cc1)NC(=O)[C@H](CC(C)C)NC(=O)[C@@H](N)CCCNC(=N)N)C(=O)N[C@@H](Cc1ccc(O)cc1)C(=O)N[C@@H](CCCNC(=N)N)C(=O)N[C@@H](CCCNC(=N)N)C(=O)N[C@@H](CC(N)=O)C(=O)N[C@@H](Cc1cnc[nH]1)C(=O)N[C@H](C(=O)O)C(C)C` (H-RLYRRGRLYRRNHV-OH): the Stability entry (in data set [1]; in data set [2]; on Carboxypeptidase A1) was “Unstable” throughout.
For the compound `CC[C@H](C)[C@H](NC(=O)[C@@H](NC(=O)[C@H](CC(N)=O)NC(=O)[C@@H]1CSSC[C@@H]2NC(=O)[C@H](CC(=O)O)NC(=O)[C@H](CO)NC(=O)[C@H](CC(N)=O)NC(=O)[C@H](CO)NC(=O)[C@H](CCCNC(=N)N)NC(=O)[C@@H]3CSSC[C@H](NC(=O)[C@H]([C@@H](C)CC)NC(=O)[C@H](CCCNC(=N)N)NC(=O)[C@H](Cc4c[nH]c5ccccc45)NC(=O)[C@H]([C@@H](C)CC)NC(=O)[C@H]([C@@H](C)CC)NC(=O)[C@H](CC(N)=O)NC2=O)C(=O)N[C@@H](CCCNC(=N)N)C(=O)N[C@@H](CC(=O)O)C(=O)NCC(=O)N[C@@H](CSSC[C@H](NC(=O)[C@H](CC(C)C)NC(=O)[C@@H](N)CCC(N)=O)C(=O)N[C@@H](CC(C)C)C(=O)N[C@@H](CCC(N)=O)C(=O)N3)C(=O)N1)C(C)C)C(=O)O` (H-QLCLQCRSNSDCNIIWRICRDGCCNVI-OH; disulfide 3-23, 6-19, 12-24), the outcome in the data set on Staphylococcus aureus, in the data set on Escherichia coli and in the data set on Candida albicans was inactive. Besides, in the data set with pepsin, the remaining at 4 h was > 90%. The Activity entry (in the data set with HUVEC; in [3]; in the data set on Vero) was “Non-toxic” each time. Also, at carboxypeptidase A, the remaining at 6 h was > 90%. Besides, the remaining at 1 h in data set [4] amounted to 96%. The inhibition entry in [5] was “inactive”. Further, the remaining at 8 h with trypsin was determined as 73%.
